Assay outcomes from PubChem BioAssay.
Lmaj promast: reduces viability of Leishmania major promastigotes; resazurin fluorescence viability; 9% of 200,000 active; inhibition, % at 10 µM; in the data active = inhibition above about 50%;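 note: promastigotes grown with compound for 44 hours at 28 °C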
T cruzi inh: blocks replication of Trypanosoma cruzi | T. cruzi beta-gal in NIH3T3, luminescence, 90 h | AID 1885 | 1.4% of 300,000 active | inhibition, % (no concentration beside the values);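 active = mean inhibition across valid replicates above about 55%, limit read from the data; inconclusive = mean below that limit but half or more replicates reach it; inactive = mean below it, under half of replicates reach it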;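 note: signal also drops with host cell toxicity which is not excluded here; 0% = plate median of DMSO wells and 100% = zero luminescence signal; higher percent means less beta-gal luminescence so fewer parasites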
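System: Mouse NIH/3T3 fibroblasts infected with β-gal-expressing T. cruzi Tulahuen C4 | Quantity: NIH/3T3 cells, 5,000 per well | Reagent: 5000 reporter trypomastigotes per well | Dosing: Compound pinned at 50 nL/well, DMSO | Schedule: 3 h host attachment, then at least 90 h co-culture | Detection: GalScreen luminescence, 60 min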
CHOP inh: CHOP inhibition in unfolded protein response; CHO-K1 CHOP-promoter luciferase, tunicamycin-induced, 15-18 h; inhibition, % at 10 µM; 3.8% of 220,000 active; AID 2732;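 active = compounds that reduced the stress-induced luciferase reporter signal by more than about 70% of percent inhibition, limit read from the data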;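 note: 0% = tunicamycin plus vehicle and 100% = wells without tunicamycin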
XBP1 UPR activ: adaptive UPR (XBP1) activation | activation, % at 20 µM | CHO-XBP1 luciferase reporter, IRE1-XBP1 UPR activation, luminescence; percent of tunicamycin response, DMSO as zero | AID 463104 | 0.33% of 330,000 active;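 active = versus positive control, 20 µM dose yields 30% or more activation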;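 note: 100% = tunicamycin at 10 µg/mL and 0% = DMSO only wells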
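Material: CHO cell line with stable XBP1 luciferase reporter; schedule: 16-18 h cell attachment at 37 °C, then 6 h compound exposure; signal: glow luminescence from Steady-Glo reagent; medium: serum-containing F12 medium, 10% FBS; benchmarks: tunicamycin 10 µg/mL and vehicle-only wells; read-out: percent activation relative to tunicamycin reference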
Dynein transport: dynein cargo transport inhibition. 3617.4 mouse cells, GR-EGFP nuclear translocation imaging; test concentration mostly 20 µM; stimulated with dexamethasone, 1 µM; active compounds read low. z-score, hits read low. 0.47% of 220,000 active. AID 1381;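 active = plate z-score of nuclear minus cytoplasmic receptor signal below a set negative limit, without overly bright fluorescence or cell loss, cut at about -3.5 in these data, passing the limit was not always enough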;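 note: z-score of nuclear minus cytoplasmic ring GR-EGFP intensity difference per well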
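Buffer or medium: tet-free, stripped-serum medium; Also added: dexamethasone, 1.0 µM final; Technique: high-content fluorescence imaging after fixation; Times: 48 h induction, 1 h compound, 30 min dex at 37 °C; Read-out: per-cell GR-EGFP intensity, nucleus versus surrounding cytoplasmic ring, well-averaged.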
UPR CHOP act: activators of apoptotic arm of unfolded protein response (CHOP); CHO-CHOP luciferase reporter, UPR activation, luminescence; percent of tunicamycin response over DMSO baseline; 0.34% of 330,000 active; activation, % at 10 µM;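 active = at 10 µM dose, activation of 40% or more, normalized to positive control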;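 note: 100% = tunicamycin at 10 µg/mL and 0% = DMSO alone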
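measured by = luciferase luminescence | assay system = CHO-CHOP cells, stable luciferase reporter of PERK-eIF2a-CHOP signalling | amount = 500 reporter cells seeded per well | timing = 6 h compound exposure at 37 °C after overnight seeding | controls = positive tunicamycin 10 µg/mL, negative DMSO alone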
CHOP inh conf: confirmation of CHOP induction inhibitors. shares compounds with CHOP inh. CHO-CHOP promoter luciferase reporter, tunicamycin-induced, luminescence. inhibition, % at 10 µM. 45% of 2,100 active. AID 504437;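 active = mean of three repeat readings of reporter signal inhibition above a set limit, cut at about 70% in these data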;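 note: 0% = tunicamycin plus vehicle and 100% = wells lacking tunicamycin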
* marks the source's active call; other numbers are inactive results; ? = inconclusive; · = not tested or not shown. Many of the other results were omitted from the sample, so hits are more common in it than they were.

SMILES	Lmaj promast	T cruzi inh	CHOP inh	XBP1 UPR activ	Dynein transport	UPR CHOP act	CHOP inh conf
O=C(O)c1ccc(-c2nnn(Cc3cccc(C(F)(F)F)c3)n2)cc1	·	-15	-17	2	0.059	0	·
COc1ccccc1-c1nnc(NC(=O)c2ccc(S(=O)(=O)N(C)Cc3ccccc3)cc2)o1	97*	·	97*	1	0.58	24	97*
O=C(CN1c2ccccc2Sc2ccccc21)NNC(=O)Nc1ccc(Cl)cc1	·	9	100*	0	-1.1	2	27
CCC(C)NC(=O)c1ccc(Cl)c(S(=O)(=O)Nc2ccccc2N2CCOCC2)c1 (stereo unspecified)	·	·	·	-1	·	-1	·
CCCC1(c2ccccc2)NC(=O)N(CC(=O)Nc2ccccc2C(F)(F)F)C1=O (stereo unspecified)	·	7	·	-6	·	-1	·
CC(C)(C)c1cc(CN2CCCC(O)C2)c(O)c(C(C)(C)C)c1 (stereo unspecified)	29	-5	107*	0	0.46	-2	109*
CC(=O)Nc1ccc(NC(=O)c2cc(-c3ccc(C)c(C)c3O)n[nH]2)cc1	·	-8	·	10	·	5	·
COc1cccc(CN2CCNC(=O)C2CC(=O)NCCCN2CCCC2=O)c1 (stereo unspecified)	·	-5	·	-2	·	0	·
O=C1Cc2cc(NS(=O)(=O)c3ccc([N+](=O)[O-])cc3)cc3c2N1CCC3	·	-2	·	-3	·	0	·
Cc1ccc(-c2ccc(/C=C(\C#N)C(=O)Nc3cc(C)nn3-c3ccccc3)o2)cc1	-1	16	104*	46*	1.6	55*	89*
C=CCc1cccc(/C=N/NC(=O)CCC(=O)Nc2ccc(F)cc2)c1O	35	33	102*	-3	-0.56	-2	29
COc1ccc(/C=N/N=C/c2ccc(OC)c(OC)c2)cc1OC	-5	-6	14	2	-0.56	0	·
CCOc1cc(CNc2ccc(O)cc2)cc(Br)c1OCc1ccccc1F	80*	15	110*	5	-0.8	0	63
O=C(Nc1ccnc(-c2cccnc2)n1)c1cccs1	8	1	12	1	-0.3	1	·
CCCCCCn1c(SCCCC)nc2c1c(=O)[nH]c(=O)n2C	13	·	9	-1	-0.58	0	·
CN(C)C(=O)CSc1nnc(-c2ccc(F)cc2)c2ccccc12	·	-18	6	-3	-0.94	-1	·
CCOc1ccc(CCNC(=O)CSc2cc(=O)n(C)c3cc(Cl)ccc23)cc1OCC	1	27	11	-3	-0.61	4	·
Cc1ccc(NC(=O)c2c(O)c3ccccc3n(C)c2=O)nc1	71*	3	97*	23	-0.001	2	-10
COC(=O)c1[nH]c2ccc(C)cc2c1NC(=O)Nc1ccc(OC)cc1	-3	-4	101*	-2	0.15	2	37
COc1cccc(/C=N/NC(=O)CCc2c(C)n[nH]c2C)c1O	·	-8	9	-1	0.1	0	·
CCc1ccc(CN/C=C/C(=O)c2ccc(Br)cc2)cc1	-10	23	104*	-2	-1.2	0	-26
COc1ccccc1C(=O)Oc1ccc(C(C)C)cc1	-9	-7	99*	1	0.036	10	118*
COc1ccc(OC)c(NC(=O)CCn2c(=S)[nH]c3ccccc3c2=O)c1	·	2	·	0	·	-1	·
Cc1ccnc2nc(C(=O)OCC(=O)Nc3ccc([N+](=O)[O-])cc3Br)nn12	·	·	·	-1	·	4	·
CC(=O)c1ccc(N2CCN(C(=O)CCS(=O)(=O)c3ccc4c(c3)NC(=O)CS4)CC2)cc1	·	-16	·	0	·	-1	·
SMILES	Lmaj promast	T cruzi inh	CHOP inh	XBP1 UPR activ	Dynein transport	UPR CHOP act	CHOP inh conf
Cc1ccc(C2=CC(c3ccc(N(C)C)cc3)n3nnnc3N2)cc1 (stereo unspecified)	2	8	100*	1	0.5	29	52
CC[C@@H]1CC=C[C@H]2[C@H]1C(=O)N(Cc1ccccc1)[C@H]2c1ccoc1	·	42	101*	-2	-2.3	19	137*
CCc1ccc(-c2cc(C(=O)N3N=C(C(F)F)CC3(O)C(F)F)c3ccccc3n2)cc1 (stereo unspecified)	71*	59*	110*	9	-0.072	8	113*
N#Cc1c(NCCN)nc(-c2ccccc2)c2c1CCCC2	85*	15	108*	-2	7.6	-2	59
O=C(Nc1nnc(COc2ccc(F)cc2)s1)Nc1ccccc1F	·	17	99*	-1	1.4	1	2
C[C@H](NC(=O)/C(C#N)=C/c1ccc(O)c(O)c1)c1ccccc1	·	·	7	·	·	·	·
CCNC(=S)N/N=C/c1cc(Br)cc(Br)c1OC	-2	10	102*	-1	-0.87	-1	80*
Cc1cccc2c1N(C(=O)c1ccco1)C(C)(C)c1ssc(=S)c1-2	-5	21	37	0	-0.12	-2	·
COc1cc(NC(=O)c2ccccc2)c(OC)cc1NC(=O)CN1C(=O)N(C)C2(CCCCC2)C1=O	·	·	·	-1	·	0	·
O=[N+]([O-])c1cccc(-c2csc(N/N=C/c3cccc(O)c3)n2)c1	98*	?	106*	0	0.74	4	6
CC(C)=CCc1c(O)c(CC=C(C)C)c2c(c1O)C(=O)CC(c1ccc(O)cc1)O2 (stereo unspecified)	28	21	101*	3	-0.38	0	73*
CCOC(=O)[C@@H](C)N(Cc1ccc(OC)cc1)S(=O)(=O)N(Cc1ccccc1)[C@H](C(=O)OC)C(C)C	·	·	·	-4	·	13	·
S=C(Nc1ccccc1)Nc1ccc(OCc2ccc(Cl)cc2Cl)cc1	18	-15	108*	-9	0.41	-11	115*
Cc1cccc(COC(=O)C(Cc2ccccc2)NC(N)=O)c1 (stereo unspecified)	·	-13	·	3	·	3	·
C=CCn1c(COc2ccccc2)nnc1SC(C)C(=O)N/N=C/c1cc(Cl)ccc1O (stereo unspecified)	98*	·	97*	-3	1.6	-4	128*
COCCNC(=O)/C(C#N)=C/c1ccc(C)o1	-5	-25	1	-4	-0.1	1	·
O=C(Oc1ccc(O)cc1)C12CC3CC(CC(C3)C1)C2	-1	-16	106*	1	-0.29	-2	116*
O=C(COC(=O)Cc1c(Cl)cccc1Cl)Nc1ccc(OC(F)(F)F)cc1	-4	0	109*	-2	0.19	1	86*
